Measurements: paper PMC5615155 (Toxicology Reports, 2017)
“Also recorded” adds a separate entry of the source.

Assays:
[1] = definitive developmental toxicity study; type: in vivo, Crl:CD(SD) rats
In short: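 For the definitive developmental toxicity study, bred female Sprague-Dawley rats, 25/group, were given the sulfate salt of the test compound by oral gavage at 250, 500 or 1000 mg/kg bw/day, with a control group. Per litter, corpora lutea, implantation sites, pre- and post-implantation loss, live and dead fetuses, resorptions (early/late), fetal sex and fetal body weight were recorded.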

[2] = tested on: 68 receptor binding assays for GPCRs, ion channels, nuclear receptors, transporters; experiment: receptor lead profiling panel; details: 10 μM
CYP2D6 = CYP2D6 (Homo sapiens, UniProt P10635); experiment: CYP inhibition, spectrofluorimetric; type: biochemical; details: recombinant human CYP2D6 expressed in insect Sf9 cells
In short: (§1)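 Inhibition was assayed with recombinant human CYP isoforms expressed in insect Sf9 cells. Turnover of spectrofluorimetric substrates was read by fluorescence. Test compound was tested at a single concentration of 10 μM.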

CYP3A4 = CYP3A4 (Homo sapiens, UniProt P08684); experiment: CYP inhibition, spectrofluorimetric; type: biochemical; details: recombinant human CYP3A4 expressed in insect Sf9 cells
In short: as §1

[3] = in vitro microsomal metabolism; type: in vitro ADME, human; details: 10 μM, 0.5 mg/mL, +NADPH, 120 min
E. coli strain WP2 uvrA = experiment: bacterial reverse mutation test; type: cell-based; details: 100–5000 μg/plate, plate incorporation, ±S9
In short: (§2)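 GLP plate-incorporation Ames test per OECD 471 with S. typhimurium TA98, TA100, TA1535, TA1537 and E. coli WP2 uvrA, ± Aroclor 1254-induced male rat liver S9. An initial toxicity-mutation phase (1.5–5000 μg/plate) set the range for the confirmatory assay at 100, 333, 1000, 3333 and 5000 μg/plate. Negative and positive controls were included. Toxicity and precipitate were noted.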

[4] = cited from earlier work
hERG = hERG (Homo sapiens, UniProt Q12809); experiment: hERG electrophysiology; type: cell-based
[5] = tested on: S. typhimurium strains TA98, TA100, TA1535, TA1537; experiment: bacterial reverse mutation test; type: cell-based
In short: as §2

CYP1A2 = target: T1, CYP1A2 (Homo sapiens, UniProt P05177); experiment: CYP inhibition, spectrofluorimetric; type: biochemical; details: recombinant human CYP1A2 expressed in insect Sf9 cells
T1 sequence (P05177 1-516): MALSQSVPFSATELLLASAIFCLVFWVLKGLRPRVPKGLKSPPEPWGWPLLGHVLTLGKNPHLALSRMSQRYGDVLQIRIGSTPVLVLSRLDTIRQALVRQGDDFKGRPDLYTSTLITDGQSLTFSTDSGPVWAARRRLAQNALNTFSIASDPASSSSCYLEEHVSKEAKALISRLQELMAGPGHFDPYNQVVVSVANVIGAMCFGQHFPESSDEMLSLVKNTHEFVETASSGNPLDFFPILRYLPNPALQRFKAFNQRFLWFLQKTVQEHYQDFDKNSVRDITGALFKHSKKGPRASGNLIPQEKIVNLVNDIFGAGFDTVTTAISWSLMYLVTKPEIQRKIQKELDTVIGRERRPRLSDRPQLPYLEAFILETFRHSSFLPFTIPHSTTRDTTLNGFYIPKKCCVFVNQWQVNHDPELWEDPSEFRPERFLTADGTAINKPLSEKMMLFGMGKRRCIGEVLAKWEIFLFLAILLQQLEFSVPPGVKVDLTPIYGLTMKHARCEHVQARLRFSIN
In short: as §1

[6] = 28-day dose-range finding dietary toxicity study; type: in vivo, CD [Crl:CD(SD)] rats
In short: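 This 28-day dose-range-finding study used CD [Crl:CD(SD)] rats, 8/sex/group. Rats received test compound continuously in the diet at nominal 10, 30 or 100 mg/kg bw/day; controls got untreated diet. Dietary concentration (ppm) was adjusted weekly from body weight and food consumption to keep mg/kg bw/day doses constant. NOAEL was set from the 28-day findings.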

hERG, sequence (Q12809 whole entry): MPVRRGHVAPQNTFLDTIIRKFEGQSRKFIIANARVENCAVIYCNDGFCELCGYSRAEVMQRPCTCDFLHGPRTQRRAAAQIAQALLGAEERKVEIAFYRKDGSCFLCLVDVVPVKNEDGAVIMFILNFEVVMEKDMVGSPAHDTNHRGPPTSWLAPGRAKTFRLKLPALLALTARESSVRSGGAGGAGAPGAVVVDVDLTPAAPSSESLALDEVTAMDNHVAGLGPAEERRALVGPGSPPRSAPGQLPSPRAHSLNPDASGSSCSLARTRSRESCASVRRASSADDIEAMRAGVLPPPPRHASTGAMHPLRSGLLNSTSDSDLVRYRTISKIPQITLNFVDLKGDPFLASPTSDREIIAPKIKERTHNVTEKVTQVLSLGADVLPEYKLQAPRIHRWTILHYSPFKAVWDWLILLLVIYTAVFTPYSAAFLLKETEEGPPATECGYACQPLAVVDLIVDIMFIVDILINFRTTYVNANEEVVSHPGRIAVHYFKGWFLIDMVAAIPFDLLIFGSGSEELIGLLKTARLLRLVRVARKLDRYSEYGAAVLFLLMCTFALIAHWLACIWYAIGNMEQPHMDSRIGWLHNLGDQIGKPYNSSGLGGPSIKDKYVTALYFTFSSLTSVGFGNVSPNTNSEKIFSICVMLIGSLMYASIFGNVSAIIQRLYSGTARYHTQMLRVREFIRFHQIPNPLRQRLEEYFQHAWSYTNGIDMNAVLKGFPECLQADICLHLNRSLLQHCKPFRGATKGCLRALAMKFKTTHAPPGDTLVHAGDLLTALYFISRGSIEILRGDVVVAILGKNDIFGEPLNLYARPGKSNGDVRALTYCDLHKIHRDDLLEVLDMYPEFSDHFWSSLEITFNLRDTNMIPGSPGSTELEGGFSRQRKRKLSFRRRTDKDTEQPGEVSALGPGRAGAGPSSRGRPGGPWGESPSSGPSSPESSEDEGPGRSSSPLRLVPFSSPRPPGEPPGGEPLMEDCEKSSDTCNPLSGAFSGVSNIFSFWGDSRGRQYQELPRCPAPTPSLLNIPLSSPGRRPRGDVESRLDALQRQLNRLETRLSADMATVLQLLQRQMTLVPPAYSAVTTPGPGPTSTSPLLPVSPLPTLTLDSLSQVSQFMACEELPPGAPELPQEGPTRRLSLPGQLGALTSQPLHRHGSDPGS
CYP3A4, sequence (P08684 whole entry): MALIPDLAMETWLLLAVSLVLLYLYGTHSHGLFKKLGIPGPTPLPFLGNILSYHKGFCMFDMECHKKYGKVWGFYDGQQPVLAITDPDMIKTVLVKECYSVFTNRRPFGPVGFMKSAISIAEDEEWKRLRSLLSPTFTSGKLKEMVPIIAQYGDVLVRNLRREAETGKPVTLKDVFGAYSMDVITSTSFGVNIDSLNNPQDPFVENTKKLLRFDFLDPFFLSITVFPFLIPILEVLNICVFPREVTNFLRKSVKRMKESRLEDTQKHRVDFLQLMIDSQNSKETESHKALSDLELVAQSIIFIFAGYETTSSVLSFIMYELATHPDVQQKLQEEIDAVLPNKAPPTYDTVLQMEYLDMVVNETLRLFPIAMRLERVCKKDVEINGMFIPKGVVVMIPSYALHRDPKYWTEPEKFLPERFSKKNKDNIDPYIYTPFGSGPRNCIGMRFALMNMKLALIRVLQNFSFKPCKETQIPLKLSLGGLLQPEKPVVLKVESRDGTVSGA
CYP2D6, sequence (P10635 whole entry, canonical isoform): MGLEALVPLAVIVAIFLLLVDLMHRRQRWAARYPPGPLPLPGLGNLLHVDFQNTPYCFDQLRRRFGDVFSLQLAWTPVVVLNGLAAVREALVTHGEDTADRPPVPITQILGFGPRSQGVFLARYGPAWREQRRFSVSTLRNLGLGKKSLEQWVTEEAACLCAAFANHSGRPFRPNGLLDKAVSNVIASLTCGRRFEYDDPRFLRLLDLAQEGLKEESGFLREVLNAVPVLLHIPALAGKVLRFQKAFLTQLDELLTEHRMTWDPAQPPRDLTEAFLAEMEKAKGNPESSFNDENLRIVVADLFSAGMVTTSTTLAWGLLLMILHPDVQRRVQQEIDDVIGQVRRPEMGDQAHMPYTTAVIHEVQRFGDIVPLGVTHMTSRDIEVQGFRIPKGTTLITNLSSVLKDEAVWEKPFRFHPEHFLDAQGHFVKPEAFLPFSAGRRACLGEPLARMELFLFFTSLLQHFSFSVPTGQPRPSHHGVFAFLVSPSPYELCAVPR

Cc1cc(C(=O)NC(C)(C)COc2cccc3c2C(N)=NS(=O)(=O)N3)cc(C)n1.O=S(=O)(O)O [S8069]
Corpora Lutea ([1]; 250 mg/kg bw/d, Mean): 15.1
Dead Fetuses ([1]; 250 mg/kg bw/d, Mean): 0.0
Fetal Wt. ([1]; 250 mg/kg bw/d, Mean): 5.9 g
Fetuses, Sex F ([1]; 250 mg/kg bw/d, Mean): 7.2
Fetuses, Sex M ([1]; 250 mg/kg bw/d, Mean): 6.6
Implant. Sites ([1]; 250 mg/kg bw/d, Mean): 14.8
Post-Implant. Loss ([1]; 250 mg/kg bw/d, Mean): 1.0
Pre-Implant. Loss ([1]; 250 mg/kg bw/d, Mean): 0.4
Resorptions, Early ([1]; 250 mg/kg bw/d, Mean): 1.0
Resorptions, Late ([1]; 250 mg/kg bw/d, Mean): 0.0
Viable Fetuses ([1]; 250 mg/kg bw/d, Mean): 13.8
Corpora Lutea ([1]; 250 mg/kg bw/d, Total): 363
Dead Fetuses ([1]; 250 mg/kg bw/d, Total): 0
Fetuses, Sex F ([1]; 250 mg/kg bw/d, Total): 173
Fetuses, Sex M ([1]; 250 mg/kg bw/d, Total): 158
Implant. Sites ([1]; 250 mg/kg bw/d, Total): 354
Post-Implant. Loss ([1]; 250 mg/kg bw/d, Total): 23
Pre-Implant. Loss ([1]; 250 mg/kg bw/d, Total): 9
Resorptions, Early ([1]; 250 mg/kg bw/d, Total): 23
Resorptions, Late ([1]; 250 mg/kg bw/d, Total): 0
Viable Fetuses ([1]; 250 mg/kg bw/d, Total): 331
Corpora Lutea ([1]; 500 mg/kg bw/d, Mean): 16.1
Dead Fetuses ([1]; 500 mg/kg bw/d, Mean): 0.0
Fetal Wt. ([1]; 500 mg/kg bw/d, Mean): 5.6 g
Fetuses, Sex F ([1]; 500 mg/kg bw/d, Mean): 8.2
Fetuses, Sex M ([1]; 500 mg/kg bw/d, Mean): 6.6
Implant. Sites ([1]; 500 mg/kg bw/d, Mean): 15.4
Post-Implant. Loss ([1]; 500 mg/kg bw/d, Mean): 0.7
Pre-Implant. Loss ([1]; 500 mg/kg bw/d, Mean): 0.7
Resorptions, Early ([1]; 500 mg/kg bw/d, Mean): 0.7
Resorptions, Late ([1]; 500 mg/kg bw/d, Mean): 0.0
Viable Fetuses ([1]; 500 mg/kg bw/d, Mean): 14.7
Corpora Lutea ([1]; 500 mg/kg bw/d, Total): 370
Dead Fetuses ([1]; 500 mg/kg bw/d, Total): 0
Fetuses, Sex F ([1]; 500 mg/kg bw/d, Total): 188
Fetuses, Sex M ([1]; 500 mg/kg bw/d, Total): 151
Implant. Sites ([1]; 500 mg/kg bw/d, Total): 355
Post-Implant. Loss ([1]; 500 mg/kg bw/d, Total): 16
Pre-Implant. Loss ([1]; 500 mg/kg bw/d, Total): 15
Resorptions, Early ([1]; 500 mg/kg bw/d, Total): 16
Resorptions, Late ([1]; 500 mg/kg bw/d, Total): 0
Viable Fetuses ([1]; 500 mg/kg bw/d, Total): 339
malformations, fetuses (litters) ([1]; 500 mg/kg bw/day): 4(4)
skeletal malformations, fetuses (litters) ([1]; 500 mg/kg bw/day): 3(3)
visceral malformations, fetuses (litters) ([1]; 500 mg/kg bw/day): 3(3)
Corpora Lutea ([1]; 1000 mg/kg bw/d, Mean): 15.1
Dead Fetuses ([1]; 1000 mg/kg bw/d, Mean): 0.0
Fetal Wt. ([1]; 1000 mg/kg bw/d, Mean): 5.6 g
Fetuses, Sex F ([1]; 1000 mg/kg bw/d, Mean): 7.0
Fetuses, Sex M ([1]; 1000 mg/kg bw/d, Mean): 7.3
Implant. Sites ([1]; 1000 mg/kg bw/d, Mean): 14.6
Post-Implant. Loss ([1]; 1000 mg/kg bw/d, Mean): 0.3
Pre-Implant. Loss ([1]; 1000 mg/kg bw/d, Mean): 0.6
Resorptions, Early ([1]; 1000 mg/kg bw/d, Mean): 0.3
Resorptions, Late ([1]; 1000 mg/kg bw/d, Mean): 0.0
Viable Fetuses ([1]; 1000 mg/kg bw/d, Mean): 14.3
Corpora Lutea ([1]; 1000 mg/kg bw/d, Total): 348
Dead Fetuses ([1]; 1000 mg/kg bw/d, Total): 0
Fetuses, Sex F ([1]; 1000 mg/kg bw/d, Total): 160
Fetuses, Sex M ([1]; 1000 mg/kg bw/d, Total): 168
Implant. Sites ([1]; 1000 mg/kg bw/d, Total): 335
Post-Implant. Loss ([1]; 1000 mg/kg bw/d, Total): 7
Pre-Implant. Loss ([1]; 1000 mg/kg bw/d, Total): 13
Resorptions, Early ([1]; 1000 mg/kg bw/d, Total): 7
Resorptions, Late ([1]; 1000 mg/kg bw/d, Total): 0
Viable Fetuses ([1]; 1000 mg/kg bw/d, Total): 328
malformations, fetuses (litters) ([1]; 1000 mg/kg bw/day): 1(1)
visceral malformations, fetuses (litters) ([1]; 1000 mg/kg bw/day): 1(1)
females with rales 1 h following dose ([1]; 1000 mg/kg bw/day, GD 8–17): 6
females with salivation at time of dose ([1]; 1000 mg/kg bw/day, GD 12–16): 4
mean maternal body weight loss ([1]; 1000 mg/kg bw/day, Gestation Day 8–9): 2 g
external malformations ([1]; test article-treated groups): no external malformations observed

Cc1cc(C(=O)NC(C)(C)COc2cccc3c2C(N)=NS(=O)(=O)N3)cc(C)n1 [S2218, N-(1-((4-amino-2,2-dioxido-1H-benzo[c][1,2,6]thiadiazin-5-yl)oxy)-2-methylpropan-2-yl)-2,6-dimethylisonicotinamide]
inhibition or stimulation in lead profiling receptor screen [2]: < 50%
inhibition at 10 μM (CYP2D6): ≤ 7%
inhibition at 10 μM (CYP3A4): ≤ 7%
% MS (EIC) peak area of parent relative to time 0 [3]: 98.4 ± 0.4%
Reverse mutation (in vitro), result (E. coli strain WP2 uvrA): not mutagenic; also recorded: Negative
water solubility at low pH vs S6973 and S617 [4]: improved water solubility at low pH
inhibition at 10 μM (hERG): < 10%
Reverse mutation (in vitro), result ([5]; 100–5000 μg/plate, plate incorporation, ±S9): not found to be mutagenic; also recorded: Negative
cytotoxicity (background lawn / revertant colonies) ([5]; all tester strains, ±S9, up to 5000 μg per plate): No cytotoxicity
concentration at which precipitate was observed ([5]; confirmatory mutagenicity assay): ≥ 3333 μg per plate
concentration at which precipitate was observed ([5]; initial toxicity-mutation assay): 5000 μg per plate
inhibition at 10 μM (CYP1A2): ≤ 7%
Findings ([6]; 10, 30, 100 mg/kg bw/day food ad-mix): Slight increase in food consumption and mean body weight in males at 10 and 30 mg/kg bw/day
NOAEL at 28 days ([6]; both, CD [Crl:CD(SD)], rat, in vivo, oral): 100 mg/kg/day
